High-throughput results as filed in PubChem.
RAD52 inh – blocks human RAD52 DNA annealing | P43351 | recombinant RAD52 DNA annealing, FRET fluorescence | inhibition, % at 18.7 µM | hit rate 0.46% among 360,000 | AID 651710;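 active = every replicate showing at least 50% inhibition; inconclusive = mean inhibition at least 50% but not in every replicate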
RAD54 branch – inhibitors of human RAD54 branch migration; hit rate 0.14% among 360,000; inhibition, % at 10.4 µM; AID 602329; RAD54 Holliday junction branch migration, FAM/BHQ fluorescence;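 active = mean normalized replicate activity at least 40 and at least half of replicates scoring 40 or more; inconclusive = only one of the two criteria met; inactive = mean below 40 and under half of replicates reaching 40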;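 note: 0% = median of neutral control wells and 100% = median of positive control wells; inhibitors cause a drop in the FAM fluorescence signal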
Target sequence (Q92698 whole entry, looked up): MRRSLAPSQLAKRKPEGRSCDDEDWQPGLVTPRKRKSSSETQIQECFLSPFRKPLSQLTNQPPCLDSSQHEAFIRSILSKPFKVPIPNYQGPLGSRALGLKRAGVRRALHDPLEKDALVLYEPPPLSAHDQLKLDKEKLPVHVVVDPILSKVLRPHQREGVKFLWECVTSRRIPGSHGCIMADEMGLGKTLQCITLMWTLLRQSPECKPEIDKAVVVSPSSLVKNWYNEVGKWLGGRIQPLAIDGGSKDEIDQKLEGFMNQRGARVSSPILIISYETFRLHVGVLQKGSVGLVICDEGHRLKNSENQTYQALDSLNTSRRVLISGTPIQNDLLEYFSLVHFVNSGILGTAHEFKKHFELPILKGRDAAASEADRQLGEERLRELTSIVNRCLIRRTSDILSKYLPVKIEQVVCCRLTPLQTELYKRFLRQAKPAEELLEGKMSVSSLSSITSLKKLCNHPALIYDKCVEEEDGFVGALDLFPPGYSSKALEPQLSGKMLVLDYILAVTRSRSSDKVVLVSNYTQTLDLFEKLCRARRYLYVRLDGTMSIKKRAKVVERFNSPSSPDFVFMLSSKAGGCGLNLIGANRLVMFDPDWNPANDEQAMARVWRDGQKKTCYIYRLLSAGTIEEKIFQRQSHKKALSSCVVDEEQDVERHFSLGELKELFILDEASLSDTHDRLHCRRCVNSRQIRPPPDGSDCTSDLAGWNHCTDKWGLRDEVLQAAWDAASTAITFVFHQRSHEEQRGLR
Xi reactivation – X-chromosome reactivation activator; hit rate 0.055% among 360,000; XiGFP mouse fibroblasts, % GFP-positive cells imaging, 3 d; cells co-treated with 5-aza-dC sensitizer; scaled so ellipticine positive control = 100%; activation, % at 7.58 µM;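 active = mean normalized replicate activation at least 10% and every replicate at or above 10%; inconclusive = only one of the two criteria met; inactive = mean below 10% and not all replicates reach 10%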;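 note: 0% = median of on-plate neutral control wells and 100% = ellipticine 6 µM median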
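Material: SV40-immortalized XiGFP fibroblast cells, line 68-5-11 | Buffer or medium: DMEM containing 5-aza-dC | Dosing: One concentration, pinned | Times: 3 d treatment, 15 min room-temperature fixation | Controls: Ellipticine 6 µM positive control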
rRNA inh HTS – inhibitors of bacterial rRNA selective over humanized ribosomes. AID 720706. E. coli WT GFP vs humanized-ribosome RFP mutants, fluorescence, 24 h; active compounds read low; DMSO median 0, no signal -100. hit rate 1.6% among 350,000. GFP signal change (wild-type ribosome), % (concentration not given with the values);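 active = significant combined selectivity score with lowered wild-type GFP, culture density cut under 30%, mutant RFP and density less affected; inactive = any of these conditions unmet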
E-selectin induc – induces E-selectin expression in human endothelial cells; P16581; HUVEC E-selectin immunofluorescence imaging; normalized: neutral wells 0, TNF-alpha wells 100; activation, % at 7.58 µM; hit rate 0.37% among 260,000; AID 686992;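 active = mean E-selectin-positive cell signal at least 10% of the positive control, reached in at least 60% of replicates, without over 20% cell loss; inconclusive = no rule given, readout overlaps actives, possibly toxicity-flagged; inactive = the rest, including those meeting only one limit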
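System: HUVEC / Compound: single concentration / Signal: immunofluorescence imaging / Read-out: percent E-selectin-positive cells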
PglD DTNB – blocks C. jejuni PglD acetyltransferase activity. purified PglD enzyme, DTNB colorimetric CoA detection. inhibition, % at 12.5 µM. hit rate 0.098% among 360,000. AID 602405; in the data active = inhibition above about 16%, passing the limit was not always enough; inconclusive = no clear call, values can overlap the other calls
HepG2 cytotox – kills or reduces viability of HepG2 cells. ATP luminescence, 72 h. activity change, negative = cytotoxicity, unspecified at 26 µM. AID 743480. 30 tested, under 10 active. shares compounds with rRNA inh HTS;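 active = compounds whose fitted half-maximal signal-loss concentration is at most twice their highest valid dose; inconclusive = flat curve with 30 to 70% signal loss, or poor fit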
AID977621 – growth inhibition of wild-type GFP E. coli, dose response, H69 mutant RFP, cherry-pick; activity change, negative = inhibition at 50 µM; AID 977621; E. coli wild-type GFP strain growth, fluorescence, 24 h; 1,900 tested, under 10 active; shares compounds with rRNA inh HTS;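 active = Wild-type ribosome reporter drop at least double the humanized mutant ribosome reporter drop, growth loss under a set limit; inconclusive = no clear call, values can overlap the other calls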;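 note: wild-type GFP and H69 mutant RFP strains grown together 50/50 in each well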
AID977628 – growth of wild-type and h24-humanized E. coli strains – h24 mutant RFP vs wild-type GFP, cherry-pick, dose response; shares compounds with rRNA inh HTS; E. coli WT GFP strain growth, fluorescence, 24 h; activity change, negative = inhibition at 50 µM; 1,900 tested, under 10 active; AID 977628;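 active = compound lowering the normal-ribosome reporter at least twice as much as the humanized-ribosome reporter, growth loss under a set limit; inconclusive = no clear call, values can overlap the other calls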;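 note: wild-type GFP and h24 humanized RFP strains co-cultured 1 to 1 per well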
* = called active by the depositor; i = inactive; ? = inconclusive; . = no result given; ! = a repeat was not active. A selection: hits, their analogues and other compounds. The true share with any hit is near 2%.

SMILES	RAD52 inh	RAD54 branch	Xi reactivation	rRNA inh HTS	E-selectin induc	PglD DTNB	AID977621	AID977628	others
Cc1cc(N2CCOCC2)nc2ccc(NC(=O)CCC(=O)N3CCC(C)CC3)cc12	.	-2.2	.	.	.	-5.1	.	.
CN(C)S(=O)(=O)c1ccc2oc(SCC(=O)NCC(F)(F)F)nc2c1	-13.2	6.0	.	-14.4*	.	-4.3	?	-5.62
C[C@H](CO)N1C[C@H](C)[C@H](CN(C)Cc2ccc(-c3ccccc3)cc2)Oc2c(NS(=O)(=O)c3cn(C)cn3)cccc2C1=O	-5.9	-3.1	0.1	-5.2	-0.1	-2.3	.	.
COc1ccc(-n2cc(-c3ccccc3)c3c(N4CCOCC4)ncnc32)cc1	-7.6	0.7	0.0	-29.4*	.	1.1	.	?	HepG2 cytotox=15.5
COc1ccc(C(=O)C2CCCN(Cc3ccc4nonc4c3)C2)cc1OC (stereo unspecified)	-7.2	8.7	0.2	-6.0	.	4.2	.	.
CCNC(=O)C[C@H]1CC[C@@H]2[C@H](COc3ccc(NC(=O)Nc4cccc(C)c4)cc3C(=O)N2C)O1	11.8	0.4	0.0	2.8	0.7	-1.2	.	.
CC(=O)c1cccc(NC(=S)NC(=O)c2cncc(Br)c2)c1	-20.2	-0.5	0.1	-19.3	.	3.5	.	.
CN(Cc1ccc(F)cc1)C(=O)CN1CCN(S(=O)(=O)c2ccc3c(c2)OCCCO3)CC1	-2.3	-0.1	0.0	-17.6*	-0.4	1.2	.	?
S=C(Nc1ccccc1Cl)N(Cc1ccccc1)Cc1cccnc1	-25.7	.	0.0	-30.6	2.1	.	.	.
CC=Cc1ccc2n(c1=O)C[C@@H]1[C@@H](CO)[C@H](C(=O)Nc3ccc(-c4ccccc4)cc3)N(C(C)=O)[C@H]21 (mixture of isomers)	-4.1	-10.7	0.0	-5.2	0.0	0.3	.	.
Cc1[nH]c(=S)sc1Cc1ccc(Cl)c(Cl)c1	5.1	.	0.0	-39.6*	.	.	.	.	HepG2 cytotox=10.1
O=C(CNc1ccc(Cl)cc1)NNC(=S)NCc1ccccc1	-13.0	.	0.0	-55.5	4.3	.	.	.
CO[C@H](CN(C)C(=O)C1CCOCC1)[C@@H](C)CN(C(=O)Nc1ccc(F)cc1)[C@H](C)CO	-1.4	-2.4	0.0	-1.2	-0.1	2.3	.	.
CN(c1ccc(C(=O)NCc2cccs2)cc1)S(=O)(=O)c1ccccc1	-13.2	.	0.0	-18.2*	5.2	.	-5.31	-4.86
O=C(C[C@@H]1C[C@H]2c3cc(NC(=O)Nc4ccccc4)ccc3O[C@H]2[C@@H](CO)O1)NCC(F)(F)F	0.3	-5.9	0.0	1.9	-0.2	-5.1	.	.
COc1ccc(NC(=O)c2ccc3c(c2)OCCO3)cc1OC	3.5	-5.3	0.0	5.7	-0.1	-7.6	.	.
O=C(O)c1ccccc1-c1ccccc1C(=O)Nc1ccc2c(c1)CCC2	5.9	0.9	0.2	-21.4*	0.1	1.2	-11.6	.
COc1cccc(S(=O)(=O)N2C[C@@H](O)COC[C@H]3O[C@H](CC(=O)N4CCN(C)CC4)CC[C@@H]32)c1	8.7	-9.4	0.0	2.7	-0.2	-1.6	.	.
C[C@@H]1CN([C@@H](C)CO)S(=O)(=O)c2ccc(Br)cc2O[C@H]1CN(C)C(=O)c1ccccc1	-15.7	5.4	0.2	-18.4*!	5.5	-2.8	5.34	-5.03
Oc1ccc(/C=N/Nc2ncc(Cl)cc2Cl)cc1	9.9	0.9	0.2	10.9	-0.1	2.0	.	.
CC(C)NC(=O)Nc1ccc2c(c1)C(=O)N(C)[C@H]1CC[C@@H](CC(=O)NCC(F)(F)F)O[C@@H]1CO2	.	-13.5	0.2	-0.2	-0.1	5.8	.	.
CCCNC(=O)N1CCC2(CC1)CN(C(=O)c1ccccc1)[C@H](CO)c1[nH]c3cc(OC)ccc3c12	-4.4	.	0.3	-1.1	-0.4	.	.	.
CC(=O)OC(COc1cccc(C)c1)Cn1cnc2ccccc21 (stereo unspecified)	-18.1	.	0.1	-36.8*	9.9	.	-14.4	?
CCCNC(=O)C[C@@H]1CC[C@@H]2[C@H](COC[C@H](O)CN2C(=O)c2ccc(F)cc2)O1	-6.5	-7.9	0.3	i	0.0	2.5	.	.
O=C(O)c1cccnc1SCc1ccccc1Cl	-12.1	-7.4	0.2	-21.6*	4.8	-2.9	-9.83	.
SMILES	RAD52 inh	RAD54 branch	Xi reactivation	rRNA inh HTS	E-selectin induc	PglD DTNB	AID977621	AID977628	others
COc1cc(-c2nc3ccccc3s2)ccc1O	.	15.1	.	.	.	2.6	.	.
Fc1ccc(Br)cc1SCCc1ccncc1	2.0	2.2	0.7	-25.2*	0.1	1.7	-2.01	-13.1
COc1ccc(-c2ccc([C@H]3[C@@H](C#N)N(C(=O)C4CC4)[C@H]3CO)cc2)cc1	-40.4	-3.4	-0.2	-3.6	-0.2	3.3	.	.
CC(NC(=O)c1ccncc1)c1ccc(Cl)cc1Cl (stereo unspecified)	-27.1	-8.3	0.0	-33.2*	0.1	-13.0	-2.21	-7.25
COc1ccc(CN2C(=O)c3ccccc3C2c2nnnn2Cc2ccccc2)cc1OC (stereo unspecified)	-9.2	.	0.0	-5.7	4.0	.	.	.
COc1cccc(CNC(=O)CCC2CCCN(C(=O)c3cc4ccccc4o3)C2)c1 (stereo unspecified)	-3.4	-0.4	-0.1	-32.3*	2.5	-2.8	-4.22	.
Cc1nc(NC(=O)c2ccc(Cl)cc2)nc2cc3c(cc12)OCO3	.	4.6	-0.1	.	-0.2	1.9	.	.
CSc1ccccc1NC(=O)c1ccccc1N(Cc1ccccc1)S(C)(=O)=O	-13.0	2.6	.	-24.1*	.	0.4	-1.56	.
C=Cc1ccc(COC(=O)c2cn(CC)c3nc(C)ccc3c2=O)cc1	9.6	-6.6	0.0	0.7	.	3.4	.	.
Cc1noc(C)c1S(=O)(=O)N(Cc1ccccc1)C(C)C	-5.3	8.1	-0.1	-18.9*	0.9	-5.3	2.39	-6.83
N#Cc1cccc(-c2ccc3c(c2)[C@@H]2[C@@H](CCN2C(=O)c2ccccc2F)[C@H](CO)N3)c1	19.0	-6.0	0.0	-23.3	1.9	-9.5	.	.
